Test results: ChEMBL document CHEMBL1165965, “Synthesis and structure-activity relationships of 1,2,3,4-tetrahydropyrido[2,3-b]pyrazines as potent and selective inhibitors of the anaplastic lymphoma kinase” (Bioorg Med Chem, 2010)

What was measured:
[1] = biological target: Mitogen-activated protein kinase 8 (Homo sapiens) (UniProt P45983); test: Inhibition of JNK1 at 1 uM
In short: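 Single-concentration screen on the Ambit KINOMEscan platform, run against a panel of 250–400 kinases. Per-kinase inhibition was also summarized as S(90), the fraction of kinases inhibited by more than 90%.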

[2] = biological target: Mitogen-activated protein kinase 11 (Homo sapiens) (UniProt Q15759); test: Inhibition of p38-beta at 1 uM
[3] = biological target: MAP/microtubule affinity-regulating kinase 3 (Homo sapiens) (UniProt P27448); test: Inhibition of MARK3 at 1 uM
In short: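 Kinase-panel screen using KINOMEscan technology, with 250–400 kinases per panel. Each compound was tested at a single concentration, and inhibition of each kinase was recorded. Selectivity was summarised as S(90), the fraction of kinases inhibited by more than 90%.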

[4] = biological target: Cyclin-dependent kinase 2 (Homo sapiens) (UniProt P24941); test: Inhibition of CDK2 at 1 uM
In short: (§1)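 Ambit KINOMEscan screen at a single concentration across a 250–400 kinase panel, recorded as percent inhibition. Selectivity was expressed as S(90), the fraction of kinases inhibited >90%.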

[5] = biological target: Serine/threonine-protein kinase MRCK gamma (Homo sapiens) (UniProt Q6DT37); test: Inhibition of DMPK2 at 1 uM
In short: (§2)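 Single-concentration screen using Ambit Bioscience KINOMEscan technology across a panel of 250–400 kinases. Per-kinase inhibition from this screen was summarized as S(90), the fraction of kinases inhibited by more than 90%.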

[6] = biological target: Ephrin type-A receptor 7 (Homo sapiens) (UniProt Q15375); test: Inhibition of EPHA7 at 1 uM; in short: as §2
[7] = biological target: Aurora kinase B (Homo sapiens) (UniProt Q96GD4); test: Inhibition of AURKB at 1 uM; in short: as §1
[8] = biological target: T1, Membrane-associated tyrosine- and threonine-specific cdc2-inhibitory kinase (Homo sapiens) (UniProt Q99640); test: Inhibition of PKMYT1 at 1 uM
T1 sequence (whole entry): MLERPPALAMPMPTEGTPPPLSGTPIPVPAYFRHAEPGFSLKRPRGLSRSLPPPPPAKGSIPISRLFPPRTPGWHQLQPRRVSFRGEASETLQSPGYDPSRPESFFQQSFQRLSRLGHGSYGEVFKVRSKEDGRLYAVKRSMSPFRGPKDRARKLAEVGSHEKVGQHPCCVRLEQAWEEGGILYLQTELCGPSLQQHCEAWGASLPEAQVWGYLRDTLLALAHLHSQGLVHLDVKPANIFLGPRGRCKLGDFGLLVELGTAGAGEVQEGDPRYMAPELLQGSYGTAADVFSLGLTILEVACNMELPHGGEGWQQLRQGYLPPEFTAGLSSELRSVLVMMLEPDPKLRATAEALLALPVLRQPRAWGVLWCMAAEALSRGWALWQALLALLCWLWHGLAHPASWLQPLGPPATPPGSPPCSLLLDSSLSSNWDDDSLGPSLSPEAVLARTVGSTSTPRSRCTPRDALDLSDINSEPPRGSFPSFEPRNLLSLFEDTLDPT

[9] = biological target: Casein kinase I isoform gamma-1 (Homo sapiens) (UniProt Q9HCP0); test: Inhibition of CSNK1G1 at 1 uM; in short: as §2
[10] = biological target: Calcium/calmodulin-dependent protein kinase type 1D (Homo sapiens) (UniProt Q8IU85); test: Inhibition of CAMK1D at 1 uM; in short: as §1
[11] = biological target: Rho-associated protein kinase 2 (Homo sapiens) (UniProt O75116); test: Inhibition of ROCK2 at 1 uM
[12] = biological target: T2, Mitogen-activated protein kinase 12 (Homo sapiens) (UniProt P53778); test: Inhibition of p38-gamma at 1 uM
T2 sequence (whole entry): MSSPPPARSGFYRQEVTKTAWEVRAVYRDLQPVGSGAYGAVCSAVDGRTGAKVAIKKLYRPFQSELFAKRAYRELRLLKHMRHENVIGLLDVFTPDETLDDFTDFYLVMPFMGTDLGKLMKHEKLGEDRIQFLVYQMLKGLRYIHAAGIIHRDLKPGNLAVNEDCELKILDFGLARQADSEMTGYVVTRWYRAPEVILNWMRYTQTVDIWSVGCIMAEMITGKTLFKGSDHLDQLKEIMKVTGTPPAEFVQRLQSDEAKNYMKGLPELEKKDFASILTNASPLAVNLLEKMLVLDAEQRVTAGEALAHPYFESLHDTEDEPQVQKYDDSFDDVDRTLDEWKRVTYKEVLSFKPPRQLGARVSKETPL

[13] = biological target: Serine/threonine-protein kinase PAK 6 (Homo sapiens) (UniProt Q9NQU5); test: Inhibition of PAK6 at 1 uM
[14] = biological target: T3, Serine/threonine-protein kinase D3 (Homo sapiens) (UniProt O94806); test: Inhibition of PRKD3 at 1 uM
T3 sequence (whole entry): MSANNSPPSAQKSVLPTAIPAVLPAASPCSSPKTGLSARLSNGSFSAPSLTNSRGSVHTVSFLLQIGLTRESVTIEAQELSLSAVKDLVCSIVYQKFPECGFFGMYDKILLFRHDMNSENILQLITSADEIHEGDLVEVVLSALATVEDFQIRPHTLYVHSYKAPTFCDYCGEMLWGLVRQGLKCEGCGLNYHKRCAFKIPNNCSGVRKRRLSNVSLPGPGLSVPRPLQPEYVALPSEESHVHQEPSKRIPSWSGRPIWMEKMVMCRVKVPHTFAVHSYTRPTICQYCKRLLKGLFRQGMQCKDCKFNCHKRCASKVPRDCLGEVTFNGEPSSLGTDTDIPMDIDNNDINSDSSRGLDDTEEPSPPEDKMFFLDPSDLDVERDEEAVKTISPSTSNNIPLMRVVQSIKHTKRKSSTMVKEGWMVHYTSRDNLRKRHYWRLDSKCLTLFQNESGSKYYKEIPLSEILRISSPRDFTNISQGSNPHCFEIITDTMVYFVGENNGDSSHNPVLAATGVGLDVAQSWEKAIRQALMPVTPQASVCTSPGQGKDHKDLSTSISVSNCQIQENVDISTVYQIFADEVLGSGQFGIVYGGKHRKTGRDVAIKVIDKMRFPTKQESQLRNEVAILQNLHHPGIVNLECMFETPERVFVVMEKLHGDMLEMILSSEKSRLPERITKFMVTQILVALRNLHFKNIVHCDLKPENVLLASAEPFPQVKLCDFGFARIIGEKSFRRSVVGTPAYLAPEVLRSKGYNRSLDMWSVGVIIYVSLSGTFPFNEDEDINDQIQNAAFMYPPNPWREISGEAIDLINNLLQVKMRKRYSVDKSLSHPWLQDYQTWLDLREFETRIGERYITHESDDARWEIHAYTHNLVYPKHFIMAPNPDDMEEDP

MAP/microtubule affinity-regulating kinase 3 (Homo sapiens), sequence (P27448 whole entry, looked up): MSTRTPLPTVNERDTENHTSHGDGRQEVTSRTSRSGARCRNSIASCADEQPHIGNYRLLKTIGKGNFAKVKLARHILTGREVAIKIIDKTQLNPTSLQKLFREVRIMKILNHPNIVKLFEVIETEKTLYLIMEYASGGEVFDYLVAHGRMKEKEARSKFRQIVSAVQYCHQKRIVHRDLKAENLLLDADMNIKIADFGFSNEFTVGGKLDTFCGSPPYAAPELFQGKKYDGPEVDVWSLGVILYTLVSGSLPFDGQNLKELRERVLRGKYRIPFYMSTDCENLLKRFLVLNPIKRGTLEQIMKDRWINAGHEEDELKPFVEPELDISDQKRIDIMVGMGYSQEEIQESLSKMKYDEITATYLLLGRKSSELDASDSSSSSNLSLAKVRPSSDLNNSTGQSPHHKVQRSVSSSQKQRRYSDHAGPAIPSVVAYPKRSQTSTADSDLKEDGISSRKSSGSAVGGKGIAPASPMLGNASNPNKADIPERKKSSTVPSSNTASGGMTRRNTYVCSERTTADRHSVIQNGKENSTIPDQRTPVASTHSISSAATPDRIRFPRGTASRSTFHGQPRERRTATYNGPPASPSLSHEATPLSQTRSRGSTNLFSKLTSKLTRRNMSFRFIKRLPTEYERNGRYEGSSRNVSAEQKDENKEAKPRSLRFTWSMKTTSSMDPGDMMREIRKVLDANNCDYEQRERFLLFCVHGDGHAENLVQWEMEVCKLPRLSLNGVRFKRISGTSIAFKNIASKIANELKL
Rho-associated protein kinase 2 (Homo sapiens), sequence (O75116 whole entry, looked up): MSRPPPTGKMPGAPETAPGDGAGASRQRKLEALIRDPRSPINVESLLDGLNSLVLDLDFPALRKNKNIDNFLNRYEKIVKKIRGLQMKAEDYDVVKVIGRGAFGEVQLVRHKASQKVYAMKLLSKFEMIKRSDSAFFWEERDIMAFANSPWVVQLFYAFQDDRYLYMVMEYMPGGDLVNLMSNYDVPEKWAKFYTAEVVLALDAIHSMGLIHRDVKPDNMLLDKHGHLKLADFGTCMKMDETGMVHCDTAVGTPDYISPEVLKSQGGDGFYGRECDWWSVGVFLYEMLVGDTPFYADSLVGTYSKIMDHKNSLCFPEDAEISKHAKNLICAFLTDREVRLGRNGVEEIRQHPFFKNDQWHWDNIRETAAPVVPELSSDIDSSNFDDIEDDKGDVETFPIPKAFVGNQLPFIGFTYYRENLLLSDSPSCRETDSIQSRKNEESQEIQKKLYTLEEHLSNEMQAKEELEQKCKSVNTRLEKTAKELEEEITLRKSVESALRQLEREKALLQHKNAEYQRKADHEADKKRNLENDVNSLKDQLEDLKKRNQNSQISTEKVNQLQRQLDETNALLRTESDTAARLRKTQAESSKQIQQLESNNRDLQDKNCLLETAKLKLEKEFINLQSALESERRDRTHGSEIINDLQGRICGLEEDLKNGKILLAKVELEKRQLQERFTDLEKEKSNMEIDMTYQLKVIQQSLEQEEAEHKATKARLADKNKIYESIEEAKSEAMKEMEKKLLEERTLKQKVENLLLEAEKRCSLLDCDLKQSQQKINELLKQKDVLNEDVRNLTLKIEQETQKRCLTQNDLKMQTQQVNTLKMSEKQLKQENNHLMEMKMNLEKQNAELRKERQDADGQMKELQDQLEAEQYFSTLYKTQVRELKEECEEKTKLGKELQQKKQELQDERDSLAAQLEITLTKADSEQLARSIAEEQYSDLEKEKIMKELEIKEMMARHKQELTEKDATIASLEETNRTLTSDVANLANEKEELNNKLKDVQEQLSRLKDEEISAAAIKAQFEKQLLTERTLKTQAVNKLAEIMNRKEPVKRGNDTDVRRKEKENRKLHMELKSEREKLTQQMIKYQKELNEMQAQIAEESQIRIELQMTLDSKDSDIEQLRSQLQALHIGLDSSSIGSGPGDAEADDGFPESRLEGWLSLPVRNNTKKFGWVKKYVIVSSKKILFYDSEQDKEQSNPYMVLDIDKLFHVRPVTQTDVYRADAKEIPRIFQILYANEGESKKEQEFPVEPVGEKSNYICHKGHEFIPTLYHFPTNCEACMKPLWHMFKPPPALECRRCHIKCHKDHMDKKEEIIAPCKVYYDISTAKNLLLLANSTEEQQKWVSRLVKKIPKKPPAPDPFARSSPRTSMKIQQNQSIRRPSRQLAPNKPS
Serine/threonine-protein kinase MRCK gamma (Homo sapiens), sequence (Q6DT37 whole entry): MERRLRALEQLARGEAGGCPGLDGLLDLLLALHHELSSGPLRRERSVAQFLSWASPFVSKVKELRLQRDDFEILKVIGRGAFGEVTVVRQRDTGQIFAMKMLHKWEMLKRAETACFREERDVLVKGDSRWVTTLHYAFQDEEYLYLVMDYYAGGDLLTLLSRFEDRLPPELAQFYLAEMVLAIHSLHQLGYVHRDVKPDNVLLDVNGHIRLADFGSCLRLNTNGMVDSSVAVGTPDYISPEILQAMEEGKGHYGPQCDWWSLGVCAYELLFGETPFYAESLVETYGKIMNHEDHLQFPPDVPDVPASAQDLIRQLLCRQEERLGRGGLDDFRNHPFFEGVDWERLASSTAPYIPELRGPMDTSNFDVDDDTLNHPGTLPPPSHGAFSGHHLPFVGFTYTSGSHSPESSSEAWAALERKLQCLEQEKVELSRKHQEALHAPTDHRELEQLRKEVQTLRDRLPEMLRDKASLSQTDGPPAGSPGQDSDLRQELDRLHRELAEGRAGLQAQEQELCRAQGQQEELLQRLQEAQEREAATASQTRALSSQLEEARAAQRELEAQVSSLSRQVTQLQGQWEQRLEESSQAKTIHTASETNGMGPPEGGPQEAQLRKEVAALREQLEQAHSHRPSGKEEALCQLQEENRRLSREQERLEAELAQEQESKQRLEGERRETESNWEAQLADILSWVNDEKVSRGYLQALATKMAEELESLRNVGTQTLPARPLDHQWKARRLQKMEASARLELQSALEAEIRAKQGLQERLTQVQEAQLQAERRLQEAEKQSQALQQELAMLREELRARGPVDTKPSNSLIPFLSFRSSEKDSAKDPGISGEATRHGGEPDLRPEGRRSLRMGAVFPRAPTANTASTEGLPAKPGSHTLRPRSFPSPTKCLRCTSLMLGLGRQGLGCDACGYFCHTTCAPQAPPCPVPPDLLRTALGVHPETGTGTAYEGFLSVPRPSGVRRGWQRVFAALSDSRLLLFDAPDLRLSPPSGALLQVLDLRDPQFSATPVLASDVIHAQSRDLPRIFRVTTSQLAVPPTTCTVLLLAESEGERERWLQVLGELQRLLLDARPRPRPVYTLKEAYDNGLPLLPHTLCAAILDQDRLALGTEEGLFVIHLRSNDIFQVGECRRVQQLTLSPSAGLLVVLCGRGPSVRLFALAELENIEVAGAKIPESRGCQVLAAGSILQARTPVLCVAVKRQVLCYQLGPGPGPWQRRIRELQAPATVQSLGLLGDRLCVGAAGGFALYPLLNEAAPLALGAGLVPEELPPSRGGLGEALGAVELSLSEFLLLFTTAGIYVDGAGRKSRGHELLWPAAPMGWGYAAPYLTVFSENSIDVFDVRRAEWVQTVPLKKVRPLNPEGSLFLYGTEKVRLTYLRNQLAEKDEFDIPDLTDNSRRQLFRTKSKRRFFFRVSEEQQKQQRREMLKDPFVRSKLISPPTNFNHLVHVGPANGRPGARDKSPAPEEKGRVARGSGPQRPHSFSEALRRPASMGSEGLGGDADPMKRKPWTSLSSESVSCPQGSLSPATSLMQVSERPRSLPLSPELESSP
Serine/threonine-protein kinase PAK 6 (Homo sapiens), sequence (Q9NQU5 whole entry, looked up): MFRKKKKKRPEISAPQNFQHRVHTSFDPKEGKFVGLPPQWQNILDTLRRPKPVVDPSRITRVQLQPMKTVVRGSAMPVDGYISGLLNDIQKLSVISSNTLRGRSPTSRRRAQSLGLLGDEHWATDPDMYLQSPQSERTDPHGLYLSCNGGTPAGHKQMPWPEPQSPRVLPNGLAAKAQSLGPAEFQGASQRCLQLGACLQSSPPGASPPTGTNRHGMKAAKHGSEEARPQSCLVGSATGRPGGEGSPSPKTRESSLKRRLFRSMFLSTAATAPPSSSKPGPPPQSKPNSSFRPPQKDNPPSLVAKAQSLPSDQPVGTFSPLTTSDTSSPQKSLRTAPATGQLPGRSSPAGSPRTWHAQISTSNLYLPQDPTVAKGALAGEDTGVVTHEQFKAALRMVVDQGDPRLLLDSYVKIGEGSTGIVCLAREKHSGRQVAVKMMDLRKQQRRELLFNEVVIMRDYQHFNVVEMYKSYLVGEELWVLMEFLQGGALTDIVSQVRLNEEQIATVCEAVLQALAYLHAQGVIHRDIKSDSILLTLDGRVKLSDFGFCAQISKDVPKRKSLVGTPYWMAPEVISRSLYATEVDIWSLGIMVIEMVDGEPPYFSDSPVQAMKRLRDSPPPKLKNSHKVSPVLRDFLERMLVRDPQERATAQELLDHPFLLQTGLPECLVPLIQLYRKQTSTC
Calcium/calmodulin-dependent protein kinase type 1D (Homo sapiens), sequence (Q8IU85 whole entry, looked up): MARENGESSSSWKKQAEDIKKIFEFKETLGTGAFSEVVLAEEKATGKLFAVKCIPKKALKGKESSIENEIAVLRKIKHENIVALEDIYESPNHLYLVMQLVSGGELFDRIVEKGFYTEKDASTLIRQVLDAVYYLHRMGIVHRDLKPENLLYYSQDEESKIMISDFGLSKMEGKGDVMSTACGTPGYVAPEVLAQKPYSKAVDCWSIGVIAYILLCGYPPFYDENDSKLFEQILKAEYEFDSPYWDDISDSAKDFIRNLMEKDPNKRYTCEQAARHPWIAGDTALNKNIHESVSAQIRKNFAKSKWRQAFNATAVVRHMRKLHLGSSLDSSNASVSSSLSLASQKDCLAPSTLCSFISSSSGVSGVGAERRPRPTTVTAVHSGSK
Aurora kinase B (Homo sapiens), sequence (Q96GD4 whole entry): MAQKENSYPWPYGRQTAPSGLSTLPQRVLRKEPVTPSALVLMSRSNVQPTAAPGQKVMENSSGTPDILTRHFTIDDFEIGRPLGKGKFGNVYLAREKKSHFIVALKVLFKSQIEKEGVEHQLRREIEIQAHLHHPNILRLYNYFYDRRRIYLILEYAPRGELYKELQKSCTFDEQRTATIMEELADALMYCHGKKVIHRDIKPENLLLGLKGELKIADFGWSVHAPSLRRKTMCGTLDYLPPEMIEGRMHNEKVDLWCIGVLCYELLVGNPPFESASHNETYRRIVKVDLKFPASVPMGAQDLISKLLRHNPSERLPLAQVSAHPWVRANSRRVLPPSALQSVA

Compound	inhibition [1] [%]	inhibition [2] [%]	inhibition [3] [%]	inhibition [4] [%]	inhibition [5] [%]	inhibition [6] [%]	inhibition [7] [%]	inhibition [8] [%]	inhibition [9] [%]	inhibition [10] [%]	inhibition [11] [%]	inhibition [12] [%]	inhibition [13] [%]	inhibition [14] [%]
CN1CCN(c2ccc(-c3cnc4c(c3)N(Cc3cc(F)ccc3F)CCN4)cn2)CC1	< 50	< 50	< 50	< 50	< 50	< 50	< 50	< 50	< 50	< 50	< 50	< 50	< 50	< 50
CC(=O)N1CCN(c2cc(-c3cnc4c(c3)N(Cc3cc(Cl)ccc3C(F)(F)F)CCN4)ccn2)CC1	< 50	< 50	< 50	< 50	< 50	< 50	< 50	< 50	< 50	< 50	< 50	< 50	< 50	< 50
CN1CCN(c2ccc(-c3cnc4c(c3)N(Cc3c(F)ccc(F)c3Cl)CCN4)cn2)CC1	< 50	< 50	< 50	< 50	< 50	< 50	< 50	< 50	< 50	< 50	< 50	< 50	< 50	< 50
FC(F)(F)c1ccc(Cl)cc1CN1CCNc2ncc(-c3ccnc(N4CCNCC4)c3)cc21	< 50	< 50	< 50	< 50	< 50	< 50	76	< 50	< 50	< 50	76	< 50	< 50	< 50
CN1CCN(c2ccc(-c3cnc4c(c3)N(Cc3cc(Cl)ccc3Cl)CCN4)cn2)CC1	< 50	< 50	< 50	< 50	< 50	< 50	< 50	< 50	< 50	< 50	< 50	< 50	< 50	< 50
